The chains are these.
B1: Osa-1-4 twister ribozyme (parent)
chain: CCGCCUAACACUGCCAAUGCCGGUCCCAAGCCCGGAUAAAAGUGGAGGGGGCGG

Variants of B1 are the subject of the series. Description: self-cleavage, relative activity (ratio to wild type); higher = more cleavage; co-transcriptional. The gist of the method: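 A DNA template was synthesised for a 54-nucleotide twister ribozyme from Oryza sativa, with 97 % wild-type base and 1 % of each other base at each of the 48 positions downstream of the cleavage site. The ribozyme cleaved itself co-transcriptionally during 2 h of in vitro transcription at 37 °C. Reverse transcription with a template-switching oligonucleotide, PCR amplification and deep sequencing followed, and cleavage status came from reads with or without upstream sequence. Relative activity is the fraction cleaved normalised to wild type.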
Regarding A17U A36G, the self-cleavage stood at 1.05. With A17U A36U, the self-cleavage stood at 1.04. In the case of A17U A36C it was 0.79; in that of A17U C20A, 0.85; in that of A17U C20G, 0.23. In the case of A17U C20U it was 0.95; in that of A17U G13A, 0.14. As to A17U G13U, the self-cleavage amounted to 0.03. Under A17U G13C stands 0.03; under A17G C26G, 0.12. Turning to A17G C26U, the self-cleavage amounted to 0.88. Under A17G C26A stands 0.08; under A17C G42A, 0.5; under A17C G42C, 0.21.

As for A17C G42U, the self-cleavage is 0.57. For the variant A17G A36C, the self-cleavage worked out at 0.82. On to A17G A36U, for which the self-cleavage amounted to 1.01. For the variant A17G A36G, the self-cleavage came out at 0.99. Under A17G C15A stands 0.78.

Turning to A17G C15U, the self-cleavage amounted to 0.71. Under A17G C15G stands 0.71; under A17G A28C, 0.93. Turning to A17G A28G, the self-cleavage is 0.42.

Turning to A17G A28U, the self-cleavage stood at 0.87. In the case of A17U G47A it was 0.47; in that of A17U G47C, 0.16; in that of A17U G47U, 0.45. Under A17C G30A stands 0.04; under A17C G30C, 0.03. For A17C G30U, the self-cleavage worked out at 0.03.

Take A17G G23A: the self-cleavage stood at 0.43. Take A17G G23C: the self-cleavage was determined as 0.08. For A17G G23U, the self-cleavage stood at 0.08. In the case of A17C G53C it was 0.1; in that of A17C G53A, 0.86. In the case of A17C G53U it was 0.36. For A17G A46G, the self-cleavage was found to be 0.07. As for A17G A46C, the self-cleavage amounted to 0.1.

In the case of A17G A46U, the self-cleavage is 0.09. On to A17G G42C, for which the self-cleavage was found to be 0.08. Under A17G G42A stands 0.58; under A17G G42U, 0.21; under A17U C11A, 0.7. Under A17U C11U stands 0.86; under A17U C11G, 0.48; under A17U A7U, 0.09. Under A17U A7C stands 0.05; under A17U A7G, 0.43. Turning to A17U G19U, the self-cleavage was determined as 0.38. In the case of A17U G19C it was 0.43; in that of A17U G19A, 0.83; in that of A17U C52A, 1.02. In the case of A17U C52G it was 0.98.

In the case of A17U C52U, the self-cleavage was determined as 1.01. Under A17C U43A stands 0.64; under A17C U43G, 0.26; under A17C U43C, 0.58. In the case of A17G C9G it was 0.78. In the case of A17G C9A it was 0.33; in that of A17G C9U, 0.47; in that of A17G A39C, 0.91. On to A17G A39U, for which the self-cleavage stood at 0.95.

Regarding A17G A39G, the self-cleavage turned out to be 0.94.

A17C C32A: the self-cleavage amounted to 0.06. In the case of A17C C32G it was 0.08; in that of A17C C32U, 0.05.

A17G G48U: the self-cleavage worked out at 0.12.

As to A17G G48A, the self-cleavage is 0.15. Under A17G G48C stands 0.13; under A17G G19U, 0.52; under A17G G19A, 0.95. In the case of A17G G19C it was 0.29; in that of A17U C33G, 0.06.

As to A17U C33A, the self-cleavage was found to be 0.19.

A17U C33U: the self-cleavage came to 0.85. Under A17U G53C stands 0.12; under A17U G53A, 0.95; under A17U G53U, 0.41. Under A17G A29G stands 0.35. Under A17G A29C stands 0.07.

With A17G A29U, the self-cleavage is 0.27. As to A17G G50A, the self-cleavage is 0.51. In the case of A17G G50C it was 0.91.

A17G G50U: the self-cleavage was found to be 0.99. In the case of A17U A38U it was 1.02. In the case of A17U A38G it was 1.02. In the case of A17U A38C it was 0.98; in that of A17G G44U, 0.74. Turning to A17G G44C, the self-cleavage stood at 0.88. In the case of A17G G44A it was 0.88; in that of A17U, 1.03; in that of A17G, 0.97. Under A17G G34U stands 0.57; under A17G G34A, 0.73.

In the case of A17G G34C, the self-cleavage came to 0.41. Under A17C G49C stands 0.04; under A17C G49A, 0.05. Under A17C G49U stands 0.05; under A17G C21A, 0.8.

For the variant A17G C21U, the self-cleavage was 0.98. In the case of A17G C21G it was 0.09; in that of A17C G13C, 0.04; in that of A17C G13A, 0.04. For the variant A17C G13U, the self-cleavage came to 0.02.

Consider A17G A8C, for which the self-cleavage stood at 0.12. In the case of A17G A8U, the self-cleavage was 0.49.

Regarding A17G A8G, the self-cleavage is 0.63.

With A17C C33A, the self-cleavage was determined as 0.05.

Consider A17C C33U, for which the self-cleavage amounted to 0.16.

For A17C C33G, the self-cleavage is 0.04. A17G G51C: the self-cleavage was 0.14. In the case of A17G G51A, the self-cleavage worked out at 0.44. Under A17G G51U stands 0.3; under A17C C52A, 0.87; under A17C C52U, 0.78. Turning to A17C C52G, the self-cleavage amounted to 0.9.

Take A17U G50U: the self-cleavage stood at 1.02. In the case of A17U G50A it was 0.69; in that of A17U G50C, 1.02; in that of A17G C31A, 0.05. In the case of A17G C31U it was 0.9; in that of A17G C31G, 0.22; in that of A17C U37G, 0.81. Under A17C U37C stands 0.85; under A17C U37A, 0.41; under A17U C14U, 0.79. Take A17U C14G: the self-cleavage turned out to be 0.25.

With A17U C14A, the self-cleavage was found to be 0.18.

Turning to A17U C21G, the self-cleavage came to 0.09. Under A17U C21A stands 0.83; under A17U C21U, 1.05. Under A17G C33G stands 0.07; under A17G C33A, 0.18; under A17G C33U, 0.19. Under A17C G23C stands 0.03. Consider A17C G23U, for which the self-cleavage turned out to be 0.04. In the case of A17C G23A it was 0.07; in that of A17G C20A, 0.89; in that of A17G C20G, 0.19.

Consider A17G C20U, for which the self-cleavage was determined as 0.97.

Consider A17G A38C, for which the self-cleavage is 0.96. In the case of A17G A38U it was 0.97; in that of A17G A38G, 0.99; in that of A17U G49C, 0.08. In the case of A17U G49U it was 0.22. On to A17U G49A, for which the self-cleavage turned out to be 0.25.

For A17G C14G, the self-cleavage was 0.29. In the case of A17G C14A it was 0.19; in that of A17G C14U, 0.69.

With A17U A8C, the self-cleavage came out at 0.11. In the case of A17U A8G it was 0.62; in that of A17U A8U, 0.42; in that of A17U G54C, 1.

Regarding A17U G54U, the self-cleavage was 0.99. Under A17U G54A stands 0.99; under A17U C25G, 0.1. In the case of A17U C25U it was 0.93; in that of A17U C25A, 0.14. Under A17G C52G stands 0.9; under A17G C52U, 1.01.

Turning to A17G C52A, the self-cleavage was found to be 0.95. In the case of A17C G45A it was 0.24; in that of A17C G45U, 0.14. Under A17C G45C stands 0.05; under A17U G35C, 0.86; under A17U G35A, 0.9. Take A17U G35U: the self-cleavage was determined as 0.92.

(Values after the RNAGym collection of RNA variant scans (doi:10.1002/anie.201605470).)
